Data reported in PMC3319382 (Bioorganic & medicinal chemistry, 2011).
Entries after “also recorded” stand apart in the source; their conditions may differ. Each block holds one compound with its values, some of them ahead of it.

Tests used:
[1] = target: Ras Converting Enzyme 1 (Rce1p), HA-epitope tagged, yeast (S. cerevisiae) (UniProt Q03530); test: cross-linking
yeast Rce1p [2] = target: T1, yeast Rce1p (Saccharomyces cerevisiae, UniProt Q03530); conditions: ref [12], [13]; cited from earlier work
T1 sequence (Q03530 1-315): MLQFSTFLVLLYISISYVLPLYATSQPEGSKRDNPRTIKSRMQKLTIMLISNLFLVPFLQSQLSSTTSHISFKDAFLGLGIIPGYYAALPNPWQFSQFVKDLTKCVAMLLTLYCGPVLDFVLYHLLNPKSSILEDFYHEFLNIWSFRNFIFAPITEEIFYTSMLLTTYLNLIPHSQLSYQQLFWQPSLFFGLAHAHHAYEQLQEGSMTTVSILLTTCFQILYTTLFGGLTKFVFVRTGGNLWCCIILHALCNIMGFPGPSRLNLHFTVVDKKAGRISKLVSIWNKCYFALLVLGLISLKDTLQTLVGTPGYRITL

yeast Rce1p [3] = target: T1, yeast Rce1p; test: fluorescence-based CAAX proteolysis kinetic assay; assay type: biochemical
Procedure, shortened: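 Enzyme source was carbonate-washed membranes from S. cerevisiae overexpressing yeast Rce1p as sole CAAX protease, diluted in 100 mM Hepes pH 7.5, 5 mM MgCl2 and preincubated 10 min at 30 °C. The final mix held 0.25 mg/mL membrane protein and a 10-point substrate series (0–45 or 0–50 μM) in triplicate wells. Read at 340/420 nm every 30–60 s for 1 h at 30 °C. Product was quantified against trypsin-cleaved standard curves.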

Compound: Peptide 2, Abz-KSKTKC(farnesyl)K(Dnp)IM, internally quenched fluorogenic farnesylated substrate based on the K-Ras4b C-terminal sequence
percent labeling of Rce1p by 14 (15 μM) left with 50 μM 2 [1]: 84% | percent labeling of Rce1p by 14 (15 μM) left with 100 μM 2 [1]: 7%

Compound: c1cnc2c(c1)ccc1cccnc12 [1,10-phenanthroline]
inhibition of yeast Rce1p (yeast Rce1p [2]): inhibited

Compound: [Zn] [zinc]
inhibition of yeast Rce1p (yeast Rce1p [2]): inhibited

Further lines, with some results ahead:

h (Hill coefficient) (yeast Rce1p [3]; Rce1p-enriched membranes 0.25 mg/mL, pH 7.5, 30 °C, Hill Equation fit, n=5): 1.8 | Vmax/KM (yeast Rce1p [3]; Rce1p-enriched membranes 0.25 mg/mL, pH 7.5, 30 °C, n=5): 8.9×10^−5 L/min/mg protein | efficiency (Vmax/KM) of Rce1p processing, fold lower than 2 (yeast Rce1p [3]; compared with 2): 10 -fold | maximal processing rate (Vmax), fold less than 2 (yeast Rce1p [3]; compared with 2): approximately 7 -fold | maximal processing rate (Vmax), fold greater than 4 (yeast Rce1p [3]; compared with 4): 9 -fold | Rce1p substrate (yeast Rce1p [3]; fluorescence-based kinetic evaluation): could serve as a substrate for Rce1p | binding affinity, fold less than that of 4 (yeast Rce1p [3]; from KM, compared with 4): 4 -fold
Compound: Abz-KSKTKC(C10BP)K(Dnp)IM [Peptide 6]
efficiency (Vmax/KM) of Rce1p processing compared with 4 (yeast Rce1p [3]; compared with 4): approximately double that of 4; also recorded: increased approximately two-fold

fold labeling efficiency against probe 8 (fold less than 8) [1]: 4
Compound: Peptide 9, Biotin-K(Dde)KSKTKC(C10BP)K(Dnp)IM
